Source: ChEMBL document CHEMBL4732237, “Discovery of 4-alkoxy-2-aryl-6,7-dimethoxyquinolines as a new class of topoisomerase I inhibitors endowed with potent in vitro anticancer activity” (2021)

Assays:
Type in all cases: functional
Conditions in all cases: read-out: GI
T47D = test: Growth inhibition of human T47D cells at 10 uM incubated for 48 hrs by sulforhodamine B assay relative to control
How it was run: (§1)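 NCI one-dose screen across a 59-line panel. Cells were grown in RPMI 1640 with 5% FBS and 2 mM L-glutamine, plated and pre-incubated 24 h, then exposed to drug for 48 h at 37 °C, 5% CO2. Adherent cells were fixed with cold TCA (10% final), stained with 0.4% SRB in 1% acetic acid and read at 515 nm. Result is percent growth relative to no-drug control and time-zero cell count.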

SW-620 = test: Growth inhibition of human SW-620 cells at 10 uM incubated for 48 hrs by sulforhodamine B assay relative to control; how it was run: as §1
A498 = test: Growth inhibition of human A498 cells at 10 uM incubated for 48 hrs by sulforhodamine B assay relative to control; how it was run: as §1
SF-268 = test: Growth inhibition of human SF-268 cells at 10 uM incubated for 48 hrs by sulforhodamine B assay relative to control
How it was run: (§2)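 NCI one-dose screen. Cells grown in RPMI 1640 with 5% FBS and 2 mM L-glutamine, plated and incubated 24 h at 37 °C, 5% CO2. DMSO-dissolved drug added, then 48 h further incubation. Adherent cells fixed with cold TCA, suspension cells fixed after settling. Stained with 0.4% SRB, absorbance read at 515 nm. Reported as percent growth relative to no-drug control and time-zero cell number.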

MDA-MB-231 = test: Growth inhibition of human MDA-MB-231 cells at 10 uM incubated for 48 hrs by sulforhodamine B assay relative to control
How it was run: (§3)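 NCI-60 single-dose screen. Cells were grown in RPMI 1640 with 5% FBS and 2 mM L-glutamine and plated 24 h before drug addition. Compound was added at one concentration in DMSO-derived medium and incubated for 48 h at 37 °C in 5% CO2. Read-out was SRB protein stain at 515 nm. Result is percent growth versus the no-drug control and the time-zero cell count; values below 0 indicate lethality.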

SK-OV-3 = test: Growth inhibition of human SK-OV-3 cells at 10 uM incubated for 48 hrs by sulforhodamine B assay relative to control; how it was run: as §2
HOP-62 = test: Growth inhibition of human HOP-62 cells at 10 uM incubated for 48 hrs by sulforhodamine B assay relative to control; how it was run: as §3
SN12C = test: Growth inhibition of human SN12C cells at 10 uM incubated for 48 hrs by sulforhodamine B assay relative to control; how it was run: as §2
MDA-MB-468 = test: Growth inhibition of human MDA-MB-468 cells at 10 uM incubated for 48 hrs by sulforhodamine B assay relative to control; how it was run: as §3
OVCAR-3 = test: Growth inhibition of human OVCAR-3 cells at 10 uM incubated for 48 hrs by sulforhodamine B assay relative to control; how it was run: as §2
SNB-75 = test: Growth inhibition of human SNB-75 cells at 10 uM incubated for 48 hrs by sulforhodamine B assay relative to control; how it was run: as §2
MCF7 = test: Growth inhibition of human MCF7 cells at 10 uM incubated for 48 hrs by sulforhodamine B assay relative to control; how it was run: as §3
HL-60(TB) = test: Growth inhibition of human HL-60(TB) cells at 10 uM incubated for 48 hrs by sulforhodamine B assay relative to control
How it was run: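 NCI-60 one-dose screen: same culture, 48 h drug exposure and SRB read-out. Reported as percent growth relative to no-drug control and to time-zero cell number; 0–100 means growth inhibition, below 0 means lethality.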

NCI-H522 = test: Growth inhibition of human NCI-H522 cells at 10 uM incubated for 48 hrs by sulforhodamine B assay relative to control; how it was run: as §2
PC-3 = test: Growth inhibition of human PC-3 cells at 10 uM incubated for 48 hrs by sulforhodamine B assay relative to control; how it was run: as §2
SF-539 = test: Growth inhibition of human SF-539 cells at 10 uM incubated for 48 hrs by sulforhodamine B assay relative to control; how it was run: as §2
NCI-H226 = test: Growth inhibition of human NCI-H226 cells at 10 uM incubated for 48 hrs by sulforhodamine B assay relative to control; how it was run: as §2
EKVX = test: Growth inhibition of human EKVX cells at 10 uM incubated for 48 hrs by sulforhodamine B assay relative to control; how it was run: as §3
COLO 205 = test: Growth inhibition of human COLO 205 cells at 10 uM incubated for 48 hrs by sulforhodamine B assay relative to control; how it was run: as §3
UACC-62 = test: Growth inhibition of human UACC-62 cells at 10 uM incubated for 48 hrs by sulforhodamine B assay relative to control; how it was run: as §1
OVCAR-8 = test: Growth inhibition of human OVCAR-8 cells at 10 uM incubated for 48 hrs by sulforhodamine B assay relative to control; how it was run: as §2
MOLT-4 = test: Growth inhibition of human MOLT-4 cells at 10 uM incubated for 48 hrs by sulforhodamine B assay relative to control; how it was run: as §2
HOP-92 = test: Growth inhibition of human HOP-92 cells at 10 uM incubated for 48 hrs by sulforhodamine B assay relative to control; how it was run: as §3
SK-MEL-28 = test: Growth inhibition of human SK-MEL-28 cells at 10 uM incubated for 48 hrs by sulforhodamine B assay relative to control; how it was run: as §2
M14 = test: Growth inhibition of human M14 cells at 10 uM incubated for 48 hrs by sulforhodamine B assay relative to control; how it was run: as §3
NCI-H23 = test: Growth inhibition of human NCI-H23 cells at 10 uM incubated for 48 hrs by sulforhodamine B assay relative to control; how it was run: as §2
KM12 = test: Growth inhibition of human KM12 cells at 10 uM incubated for 48 hrs by sulforhodamine B assay relative to control; how it was run: as §3
SK-MEL-2 = test: Growth inhibition of human SK-MEL-2 cells at 10 uM incubated for 48 hrs by sulforhodamine B assay relative to control; how it was run: as §2
NCI-H322M = test: Growth inhibition of human NCI-H322M cells at 10 uM incubated for 48 hrs by sulforhodamine B assay relative to control; how it was run: as §2
SK-MEL-5 = test: Growth inhibition of human SK-MEL-5 cells at 10 uM incubated for 48 hrs by sulforhodamine B assay relative to control; how it was run: as §2
UACC-257 = test: Growth inhibition of human UACC-257 cells at 10 uM incubated for 48 hrs by sulforhodamine B assay relative to control; how it was run: as §1
Hs-578T = test: Growth inhibition of human HS-578T cells at 10 uM incubated for 48 hrs by sulforhodamine B assay relative to control; how it was run: as §3
OVCAR-5 = test: Growth inhibition of human OVCAR-5 cells at 10 uM incubated for 48 hrs by sulforhodamine B assay relative to control; how it was run: as §2
LOX IMVI = test: Growth inhibition of human LOX IMVI cells at 10 uM incubated for 48 hrs by sulforhodamine B assay relative to control; how it was run: as §3
MDA-MB-435 = test: Growth inhibition of human MDA-MB-435 cells at 10 uM incubated for 48 hrs by sulforhodamine B assay relative to control; how it was run: as §3
SF-295 = test: Growth inhibition of human SF-295 cells at 10 uM incubated for 48 hrs by sulforhodamine B assay relative to control; how it was run: as §2

Row | SMILES | inhibition of growth at 10 µM (T47D) | inhibition of growth at 10 µM (SW-620) | inhibition of growth at 10 µM (A498) | inhibition of growth at 10 µM (SF-268) | inhibition of growth at 10 µM (MDA-MB-231) | inhibition of growth at 10 µM (SK-OV-3) | inhibition of growth at 10 µM (HOP-62) | inhibition of growth at 10 µM (SN12C) | inhibition of growth at 10 µM (MDA-MB-468) | inhibition of growth at 10 µM (OVCAR-3) | inhibition of growth at 10 µM (SNB-75) | inhibition of growth at 10 µM (MCF7) | inhibition of growth at 10 µM (HL-60(TB)) | inhibition of growth at 10 µM (NCI-H522) | inhibition of growth at 10 µM (PC-3) | inhibition of growth at 10 µM (SF-539) | inhibition of growth at 10 µM (NCI-H226) | inhibition of growth at 10 µM (EKVX) | inhibition of growth at 10 µM (COLO 205) | inhibition of growth at 10 µM (UACC-62) | also measured
1 | COc1cc2nc(-c3cccs3)cc(OCCCN3CCC(O)CC3)c2cc1OC | 20% | 20% | 20% | 20% | 20% | 20% | 20% | 20% | 20% | 20% | 20% | 20% | 20% | 20% | 20% | 20% | 20% | 20% | 20% | 20% | inhibition of growth at 10 µM (OVCAR-8): 20%; inhibition of growth at 10 µM (MOLT-4): 20%; inhibition of growth at 10 µM (HOP-92): 20%; inhibition of growth at 10 µM (SK-MEL-28): 20%; inhibition of growth at 10 µM (M14): 20%; inhibition of growth at 10 µM (NCI-H23): 20%; inhibition of growth at 10 µM (KM12): 20%; inhibition of growth at 10 µM (SK-MEL-2): 20%; inhibition of growth at 10 µM (NCI-H322M): 20%; inhibition of growth at 10 µM (SK-MEL-5): 20%; inhibition of growth at 10 µM (UACC-257): 20%; inhibition of growth at 10 µM (Hs-578T): 20%; inhibition of growth at 10 µM (OVCAR-5): 20%; inhibition of growth at 10 µM (LOX IMVI): 20%; inhibition of growth at 10 µM (MDA-MB-435): 20%; inhibition of growth at 10 µM (SF-295): 20%
2 | COc1cc2nc(-c3ccco3)cc(OCCCN3CCC(O)CC3)c2cc1OC | 46% | 46% | 46% | 46% | 46% | 46% | 46% | 46% | 46% | 46% | 46% | 46% | 46% | 46% | 46% | 46% | 46% | 46% | 46% | 46% | inhibition of growth at 10 µM (OVCAR-8): 46%; inhibition of growth at 10 µM (MOLT-4): 46%; inhibition of growth at 10 µM (HOP-92): 46%; inhibition of growth at 10 µM (SK-MEL-28): 46%; inhibition of growth at 10 µM (M14): 46%; inhibition of growth at 10 µM (NCI-H23): 46%; inhibition of growth at 10 µM (KM12): 46%; inhibition of growth at 10 µM (SK-MEL-2): 46%; inhibition of growth at 10 µM (NCI-H322M): 46%; inhibition of growth at 10 µM (SK-MEL-5): 46%; inhibition of growth at 10 µM (UACC-257): 46%; inhibition of growth at 10 µM (Hs-578T): 46%; inhibition of growth at 10 µM (OVCAR-5): 46%; inhibition of growth at 10 µM (LOX IMVI): 46%; inhibition of growth at 10 µM (MDA-MB-435): 46%; inhibition of growth at 10 µM (SF-295): 46%
